In test [1] the target is Insulin receptor (Homo sapiens) (UniProt P06213). Description: Inhibition of INSR (unknown origin) at 30 uM by microfluidic mobility shift assay relative to control. The gist of the method:
(§1)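 Single-point screen in a 24-enzyme kinase panel using a microfluidic assay. Each compound was tested at […] with ATP at roughly the Km for each enzyme. The pan-AGC inhibitor H-89 served as an internal control on every plate.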

Test [2] has as its target Mitogen-activated protein kinase 14 (Homo sapiens) (UniProt Q16539). Put plainly: Inhibition of p38alpha (unknown origin) at 30 uM by microfluidic mobility shift assay relative to control. The gist of the method:
as §1

Test [3] concerns the target Mitogen-activated protein kinase 3 (Homo sapiens, UniProt P27361). Description: Inhibition of ERK1 (unknown origin) at 30 uM by microfluidic mobility shift assay relative to control. The gist of the method:
as §1

The target of test [4] is Tyrosine-protein kinase Lyn (Homo sapiens, UniProt P07948). Description: Inhibition of LYN (unknown origin) at 30 uM by microfluidic mobility shift assay relative to control. The method in brief: as §1
Chain of Tyrosine-protein kinase Lyn (P07948 2-512 limits assumed): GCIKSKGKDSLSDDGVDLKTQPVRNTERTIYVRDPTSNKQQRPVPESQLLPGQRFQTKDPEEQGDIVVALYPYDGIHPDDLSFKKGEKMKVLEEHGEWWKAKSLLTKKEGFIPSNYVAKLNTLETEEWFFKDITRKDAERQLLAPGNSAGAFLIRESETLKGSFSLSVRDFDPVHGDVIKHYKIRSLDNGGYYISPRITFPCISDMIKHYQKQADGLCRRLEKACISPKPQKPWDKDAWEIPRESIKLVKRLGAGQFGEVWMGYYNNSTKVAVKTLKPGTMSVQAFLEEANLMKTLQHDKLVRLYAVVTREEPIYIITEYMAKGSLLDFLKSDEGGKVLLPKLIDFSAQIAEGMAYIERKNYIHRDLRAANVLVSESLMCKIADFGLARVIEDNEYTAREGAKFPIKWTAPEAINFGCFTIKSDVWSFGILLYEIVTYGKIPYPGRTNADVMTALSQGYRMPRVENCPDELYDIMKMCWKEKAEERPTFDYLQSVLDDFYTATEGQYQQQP
Test [5] has as its target Tyrosine-protein kinase Lck (Homo sapiens, UniProt P06239). Put plainly: Inhibition of LCK (unknown origin) at 30 uM by microfluidic mobility shift assay relative to control. The method in brief: as §1
Test [6] is filed under the species Homo sapiens. Put plainly: Inhibition of PKA (unknown origin) at 30 uM by microfluidic mobility shift assay relative to control. The method in brief:
as §1

The target of test [7] is MAP kinase-activated protein kinase 2 (Homo sapiens) (UniProt P49137). Description: Inhibition of MK2 (unknown origin) at 30 uM by microfluidic mobility shift assay relative to control. The gist of the method:
as §1

Test [8] addresses RAC-alpha serine/threonine-protein kinase (Homo sapiens, UniProt P31749). Description: Inhibition of AKT1 (unknown origin) at 30 uM by microfluidic mobility shift assay relative to control. The gist of the method: as §1
For test [9], the target named is Tyrosine-protein kinase ABL1 (Homo sapiens, UniProt P00519). Description: Inhibition of ABL (unknown origin) at 30 uM by microfluidic mobility shift assay relative to control. The gist of the method: as §1
Chain of Tyrosine-protein kinase ABL1 (P00519 whole entry): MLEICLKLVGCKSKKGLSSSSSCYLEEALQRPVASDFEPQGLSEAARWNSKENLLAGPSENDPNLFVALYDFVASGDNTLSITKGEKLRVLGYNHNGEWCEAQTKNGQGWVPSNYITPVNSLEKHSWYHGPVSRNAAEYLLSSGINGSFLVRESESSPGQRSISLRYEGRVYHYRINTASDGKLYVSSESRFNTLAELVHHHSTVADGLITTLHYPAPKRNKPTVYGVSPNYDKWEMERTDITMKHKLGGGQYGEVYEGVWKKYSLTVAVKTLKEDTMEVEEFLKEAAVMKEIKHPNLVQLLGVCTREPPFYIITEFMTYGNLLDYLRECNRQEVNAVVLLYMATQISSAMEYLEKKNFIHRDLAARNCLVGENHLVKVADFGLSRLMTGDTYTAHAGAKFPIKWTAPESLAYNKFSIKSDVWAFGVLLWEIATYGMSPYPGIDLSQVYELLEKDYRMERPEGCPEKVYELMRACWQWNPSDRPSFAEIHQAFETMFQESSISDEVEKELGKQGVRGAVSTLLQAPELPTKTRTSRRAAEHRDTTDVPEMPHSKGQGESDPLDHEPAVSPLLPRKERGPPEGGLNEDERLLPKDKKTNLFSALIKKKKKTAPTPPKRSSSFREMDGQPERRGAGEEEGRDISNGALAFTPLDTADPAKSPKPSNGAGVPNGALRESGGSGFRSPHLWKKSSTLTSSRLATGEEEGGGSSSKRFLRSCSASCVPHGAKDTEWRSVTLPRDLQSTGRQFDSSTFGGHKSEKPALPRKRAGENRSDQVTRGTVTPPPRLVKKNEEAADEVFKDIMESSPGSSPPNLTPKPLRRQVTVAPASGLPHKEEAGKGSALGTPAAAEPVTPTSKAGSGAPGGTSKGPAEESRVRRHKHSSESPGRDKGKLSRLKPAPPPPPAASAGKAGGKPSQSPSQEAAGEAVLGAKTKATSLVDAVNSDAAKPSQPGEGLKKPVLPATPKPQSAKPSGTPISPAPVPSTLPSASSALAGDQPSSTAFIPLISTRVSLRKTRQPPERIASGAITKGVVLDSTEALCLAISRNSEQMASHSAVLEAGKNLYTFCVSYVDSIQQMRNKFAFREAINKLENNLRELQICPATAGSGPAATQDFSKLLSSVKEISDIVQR
Test [10] deals with Ribosomal protein S6 kinase alpha-5 (Homo sapiens, UniProt O75582). Put plainly: Inhibition of MSK1 (unknown origin) at 30 uM by microfluidic mobility shift assay relative to control. The gist of the method:
as §1

For test [11], the target named is T1, Aurora kinase A (Homo sapiens) (UniProt O14965).
T1 sequence (whole entry): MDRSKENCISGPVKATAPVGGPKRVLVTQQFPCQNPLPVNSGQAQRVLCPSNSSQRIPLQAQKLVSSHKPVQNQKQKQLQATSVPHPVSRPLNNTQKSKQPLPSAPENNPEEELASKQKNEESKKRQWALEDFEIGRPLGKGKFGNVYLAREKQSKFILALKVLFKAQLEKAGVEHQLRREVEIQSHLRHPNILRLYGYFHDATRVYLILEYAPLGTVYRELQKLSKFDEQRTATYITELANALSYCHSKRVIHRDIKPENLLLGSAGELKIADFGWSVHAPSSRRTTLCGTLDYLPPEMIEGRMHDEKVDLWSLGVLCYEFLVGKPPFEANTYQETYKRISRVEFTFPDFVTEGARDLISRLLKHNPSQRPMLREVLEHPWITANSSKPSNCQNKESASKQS
Put plainly: Inhibition of AURA (unknown origin) at 30 uM by microfluidic mobility shift assay relative to control. The method in brief:
as §1

Test [12] addresses Glycogen synthase kinase-3 beta (Homo sapiens, UniProt P49841). Description: Inhibition of GSK3beta (unknown origin) at 30 uM by microfluidic mobility shift assay relative to control. The gist of the method: as §1
Test [13] deals with T2, Serine/threonine-protein kinase D2 (Homo sapiens) (UniProt Q9BZL6).
T2 sequence (whole entry): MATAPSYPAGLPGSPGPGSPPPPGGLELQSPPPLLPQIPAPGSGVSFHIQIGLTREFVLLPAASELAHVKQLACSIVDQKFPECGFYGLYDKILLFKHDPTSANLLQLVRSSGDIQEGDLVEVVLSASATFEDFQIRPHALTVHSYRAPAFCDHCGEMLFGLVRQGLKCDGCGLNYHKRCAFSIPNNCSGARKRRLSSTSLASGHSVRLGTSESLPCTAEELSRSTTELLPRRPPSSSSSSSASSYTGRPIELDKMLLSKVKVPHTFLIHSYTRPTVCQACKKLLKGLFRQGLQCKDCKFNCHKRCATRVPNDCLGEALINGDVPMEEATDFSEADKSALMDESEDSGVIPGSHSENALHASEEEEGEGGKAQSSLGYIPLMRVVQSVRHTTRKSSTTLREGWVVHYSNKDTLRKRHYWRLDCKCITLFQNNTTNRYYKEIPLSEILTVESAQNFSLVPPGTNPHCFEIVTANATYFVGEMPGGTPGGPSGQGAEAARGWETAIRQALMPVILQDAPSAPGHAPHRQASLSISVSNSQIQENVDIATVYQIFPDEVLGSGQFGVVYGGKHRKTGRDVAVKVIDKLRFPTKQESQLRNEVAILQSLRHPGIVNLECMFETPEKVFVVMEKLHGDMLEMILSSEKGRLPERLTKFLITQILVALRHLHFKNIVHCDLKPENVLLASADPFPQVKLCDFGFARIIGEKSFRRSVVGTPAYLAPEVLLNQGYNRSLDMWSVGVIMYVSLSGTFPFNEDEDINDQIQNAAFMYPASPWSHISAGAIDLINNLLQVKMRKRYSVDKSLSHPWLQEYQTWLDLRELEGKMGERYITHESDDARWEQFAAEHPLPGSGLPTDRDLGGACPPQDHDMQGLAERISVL
Put plainly: Inhibition of PKD2 (unknown origin) at 30 uM by microfluidic mobility shift assay relative to control. The method in brief:
as §1

Test [14] deals with T3, Serine/threonine-protein kinase Chk1 (Homo sapiens) (UniProt O14757).
T3 sequence (whole entry): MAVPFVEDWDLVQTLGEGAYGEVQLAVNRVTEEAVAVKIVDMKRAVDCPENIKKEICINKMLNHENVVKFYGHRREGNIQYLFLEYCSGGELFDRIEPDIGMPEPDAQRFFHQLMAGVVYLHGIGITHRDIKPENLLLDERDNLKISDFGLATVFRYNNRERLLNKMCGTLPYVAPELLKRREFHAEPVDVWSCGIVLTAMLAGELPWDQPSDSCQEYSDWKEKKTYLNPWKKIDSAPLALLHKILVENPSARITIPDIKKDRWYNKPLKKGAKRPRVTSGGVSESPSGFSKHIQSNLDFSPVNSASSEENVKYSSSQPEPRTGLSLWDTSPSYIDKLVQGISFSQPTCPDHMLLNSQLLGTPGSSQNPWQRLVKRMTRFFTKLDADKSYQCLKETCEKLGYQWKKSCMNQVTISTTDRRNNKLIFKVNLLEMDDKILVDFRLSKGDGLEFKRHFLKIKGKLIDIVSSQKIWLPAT
Put plainly: Inhibition of CHK1 (unknown origin) at 30 uM by microfluidic mobility shift assay relative to control. The gist of the method:
as §1

In test [15] the target is Serine/threonine-protein kinase Chk2 (Homo sapiens, UniProt O96017). Put plainly: Inhibition of CHK2 (unknown origin) at 30 uM by microfluidic mobility shift assay relative to control. The method in brief: as §1
Chain of Serine/threonine-protein kinase Chk2 (O96017 whole entry): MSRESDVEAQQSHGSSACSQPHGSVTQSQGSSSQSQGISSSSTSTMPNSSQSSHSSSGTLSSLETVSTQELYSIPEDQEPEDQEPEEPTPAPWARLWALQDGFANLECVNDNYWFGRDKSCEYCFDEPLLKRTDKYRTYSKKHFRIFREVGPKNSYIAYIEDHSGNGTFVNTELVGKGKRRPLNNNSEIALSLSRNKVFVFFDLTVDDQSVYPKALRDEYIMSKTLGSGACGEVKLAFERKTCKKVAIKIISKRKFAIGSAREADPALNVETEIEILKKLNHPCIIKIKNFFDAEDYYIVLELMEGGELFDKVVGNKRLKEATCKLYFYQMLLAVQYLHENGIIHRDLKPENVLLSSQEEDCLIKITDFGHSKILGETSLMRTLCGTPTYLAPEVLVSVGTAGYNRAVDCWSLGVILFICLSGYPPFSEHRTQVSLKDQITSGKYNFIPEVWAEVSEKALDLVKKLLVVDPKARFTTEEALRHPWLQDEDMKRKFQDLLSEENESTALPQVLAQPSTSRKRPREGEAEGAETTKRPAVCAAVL
For test [16], the target named is Mitogen-activated protein kinase 1 (Homo sapiens, UniProt P28482). Description: Inhibition of ERK2 (unknown origin) at 30 uM by microfluidic mobility shift assay relative to control. The method in brief:
as §1

The structures appear in SMILES notation.

Chain of Mitogen-activated protein kinase 1 (P28482 whole entry): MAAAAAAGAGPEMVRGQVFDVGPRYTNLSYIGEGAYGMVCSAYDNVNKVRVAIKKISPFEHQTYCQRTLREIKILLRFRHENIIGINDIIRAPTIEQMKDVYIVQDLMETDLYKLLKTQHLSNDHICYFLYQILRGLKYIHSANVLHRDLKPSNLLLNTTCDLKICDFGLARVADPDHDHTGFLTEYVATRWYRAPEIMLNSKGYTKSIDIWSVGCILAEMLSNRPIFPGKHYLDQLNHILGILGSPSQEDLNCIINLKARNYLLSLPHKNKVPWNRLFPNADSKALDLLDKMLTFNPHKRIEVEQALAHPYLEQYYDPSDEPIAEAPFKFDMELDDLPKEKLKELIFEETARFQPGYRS
Chain of Insulin receptor (Homo sapiens) (P06213 28-758 limits assumed): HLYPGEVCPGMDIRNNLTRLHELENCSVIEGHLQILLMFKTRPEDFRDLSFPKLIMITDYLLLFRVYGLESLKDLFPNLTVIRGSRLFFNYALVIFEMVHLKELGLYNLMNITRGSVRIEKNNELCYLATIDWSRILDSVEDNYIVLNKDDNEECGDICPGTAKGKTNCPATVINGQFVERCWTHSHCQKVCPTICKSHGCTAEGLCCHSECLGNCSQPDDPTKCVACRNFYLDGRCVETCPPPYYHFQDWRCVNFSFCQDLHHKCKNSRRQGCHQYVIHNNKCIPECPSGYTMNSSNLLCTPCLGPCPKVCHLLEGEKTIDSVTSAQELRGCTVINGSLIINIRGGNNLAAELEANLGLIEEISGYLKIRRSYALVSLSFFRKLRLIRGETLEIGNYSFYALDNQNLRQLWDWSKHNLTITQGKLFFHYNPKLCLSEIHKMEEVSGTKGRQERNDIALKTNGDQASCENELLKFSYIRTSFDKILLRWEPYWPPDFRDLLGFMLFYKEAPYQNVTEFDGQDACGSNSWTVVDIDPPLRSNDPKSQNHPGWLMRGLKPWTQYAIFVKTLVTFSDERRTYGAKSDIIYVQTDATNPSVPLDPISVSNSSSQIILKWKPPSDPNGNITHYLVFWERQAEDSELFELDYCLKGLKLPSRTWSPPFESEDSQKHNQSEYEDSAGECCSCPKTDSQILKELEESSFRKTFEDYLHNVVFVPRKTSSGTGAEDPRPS
Chain of Insulin receptor (Homo sapiens) (P06213 763-1382 limits assumed): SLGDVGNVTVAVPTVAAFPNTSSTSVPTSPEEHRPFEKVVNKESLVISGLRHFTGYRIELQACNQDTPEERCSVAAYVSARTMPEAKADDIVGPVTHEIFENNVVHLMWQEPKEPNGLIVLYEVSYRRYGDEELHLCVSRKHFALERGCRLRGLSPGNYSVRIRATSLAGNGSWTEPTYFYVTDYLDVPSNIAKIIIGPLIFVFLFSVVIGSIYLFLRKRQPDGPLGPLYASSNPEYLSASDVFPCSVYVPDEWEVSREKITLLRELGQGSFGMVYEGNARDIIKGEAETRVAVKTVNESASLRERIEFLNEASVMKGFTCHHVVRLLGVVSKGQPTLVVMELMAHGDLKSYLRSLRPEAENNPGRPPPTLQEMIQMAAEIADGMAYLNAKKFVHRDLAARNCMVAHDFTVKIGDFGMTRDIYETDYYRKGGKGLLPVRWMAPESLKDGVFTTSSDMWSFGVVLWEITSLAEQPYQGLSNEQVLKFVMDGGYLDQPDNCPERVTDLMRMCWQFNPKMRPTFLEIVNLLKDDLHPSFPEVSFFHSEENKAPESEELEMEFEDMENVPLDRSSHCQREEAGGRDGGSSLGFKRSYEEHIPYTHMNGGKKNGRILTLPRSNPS
Chain of RAC-alpha serine/threonine-protein kinase (P31749 whole entry): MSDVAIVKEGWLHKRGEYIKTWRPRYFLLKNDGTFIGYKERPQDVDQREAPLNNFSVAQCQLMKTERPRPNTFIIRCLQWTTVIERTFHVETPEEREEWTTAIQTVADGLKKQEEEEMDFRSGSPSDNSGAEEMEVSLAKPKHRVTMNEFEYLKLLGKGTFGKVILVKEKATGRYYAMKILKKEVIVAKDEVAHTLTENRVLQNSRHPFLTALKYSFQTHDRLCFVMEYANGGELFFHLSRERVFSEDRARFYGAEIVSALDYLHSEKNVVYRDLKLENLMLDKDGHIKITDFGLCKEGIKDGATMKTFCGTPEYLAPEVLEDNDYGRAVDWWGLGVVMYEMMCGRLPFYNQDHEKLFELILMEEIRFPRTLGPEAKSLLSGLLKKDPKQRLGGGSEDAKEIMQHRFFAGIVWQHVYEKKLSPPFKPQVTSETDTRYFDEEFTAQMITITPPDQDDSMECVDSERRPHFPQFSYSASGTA
Chain of MAP kinase-activated protein kinase 2 (Homo sapiens) (P49137 whole entry, looked up): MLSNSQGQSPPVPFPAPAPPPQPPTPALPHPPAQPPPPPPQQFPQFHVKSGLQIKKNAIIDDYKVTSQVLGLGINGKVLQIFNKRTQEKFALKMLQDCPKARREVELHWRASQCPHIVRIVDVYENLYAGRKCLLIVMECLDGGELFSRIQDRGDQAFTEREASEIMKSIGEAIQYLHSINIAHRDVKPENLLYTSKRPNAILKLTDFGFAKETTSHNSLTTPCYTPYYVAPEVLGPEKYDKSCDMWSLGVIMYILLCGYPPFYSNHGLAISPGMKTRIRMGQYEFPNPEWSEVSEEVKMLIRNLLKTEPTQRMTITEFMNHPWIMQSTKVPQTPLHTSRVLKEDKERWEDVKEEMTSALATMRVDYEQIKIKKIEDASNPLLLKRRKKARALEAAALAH

Take `OC1CCC2(CCN(c3ncnc4[nH]cnc34)CC2)NC1` (racemic): the inhibition (usually the relative decrease from the control value, in per cent) was determined as 4% in test [1]; 3% in test [2]; 46% in test [3]; 26% in [4]; 21% in test [5]; 99% in [6]. For the same compound, the inhibition is 11% in test [7]; 93% in test [8]; 25% in test [9]; 89% in [10]; 80% in [11]; 31% in test [12]. Moreover, the inhibition worked out at 48% in test [13], 71% in test [14], 53% in test [15] and 42% in [16].
For `O=S(=O)(c1cccc2cnccc12)N1CCCC2(CCCNC2)C1` (stereo not drawn), the inhibition in test [1] came to 5%; in test [2], 7%; in test [3], 6%; in test [4], 19%; in test [5], 17%; in test [6], 79%. Moreover, the inhibition in test [7] amounted to 4%; in [8] it was 30%; in test [9] it was 7%; in test [10] it was 38%; in [11] it was 37%; in [12], 14%. For the same compound, the inhibition was 18% in [13], 94% in test [14], 23% in [15] and 8% in test [16].
In the case of `O=S(=O)(c1cccc2cnccc12)N1CCCC12CCNCC2`, the inhibition in test [1] worked out at 3%; in [2], 0%; in test [3], 7%; in test [4] it was 3%; in test [5], 6%; in test [6], 77%. Besides, the inhibition was found to be 10% in test [7]; 27% in test [8]; 0% in test [9]; 47% in test [10]; 27% in test [11]; 9% in test [12]. For the same compound, the inhibition in [13] was 2%; in test [14], 15%; in test [15] it was 12%; in test [16], 0%.
Regarding `c1nc(N2CCCC3(CCNCC3)C2)c2nc[nH]c2n1`, the inhibition in test [1] came to 3%; in test [2] it was 2%; in test [3] it was 16%; in test [4], 33%; in test [5], 15%; in test [6], 98%. The inhibition came out at 19% in [7]; 85% in test [8]; 32% in test [9]; 89% in [10]; 70% in test [11]; 32% in test [12]. The inhibition in test [13] amounted to 55%; in test [14] it was 71%; in test [15] it was 35%; in test [16] it was 28%.
In the case of `c1nc(N2CCC3(CCCCO3)CC2)c2nc[nH]c2n1`, the inhibition in [1] is 12%; in test [2], 0%; in test [3], 31%; in [4], 35%; in [5], 52%; in test [6], 77%. Moreover, the inhibition worked out at 20% in test [7]; 26% in [8]; 36% in test [9]; 49% in test [10]; 92% in [11]; 56% in test [12]. In addition, the inhibition in test [13] was 40%; in test [14] it was 22%; in test [15], 47%; in [16] it was 28%.
For the compound `CN(C)C(=O)C1CCC2(CCN(c3ncnc4[nH]cnc34)CC2)NC1` (racemic), the inhibition is 17% in [1]; 14% in test [2]; 20% in test [3]; 14% in test [4]; 19% in test [5]; 86% in test [6]. The inhibition in test [7] was found to be 10%; in test [8], 69%; in test [9], 17%; in [10] it was 93%; in [11], 69%; in test [12] it was 7%. The inhibition in test [13] came out at 30%; in test [14], 54%; in [15], 27%; in test [16] it was 25%.
On to `c1ccc(C2CCNC3(CCN(c4ncnc5[nH]cnc45)CC3)C2)cc1` (racemic), for which the inhibition in [1] is 2%; in test [2] it was 0%; in test [3], 39%; in test [4] it was 75%; in [5], 73%; in [6], 100%. Besides, the inhibition in test [7] worked out at 3%; in test [8] it was 99%; in test [9], 39%; in [10] it was 97%; in test [11], 76%; in test [12], 20%. Further, the inhibition in test [13] is 71%; in test [14], 77%; in test [15], 75%; in [16] it was 54%.
Consider `c1nc(N2CCCC23CCNCC3)c2nc[nH]c2n1`, for which the inhibition in test [1] amounted to 9%; in test [2] it was 5%; in [3], 13%; in test [4], 5%; in test [5], 9%; in test [6], 39%. For the same compound, the inhibition is 17% in [7]; 12% in [8]; 8% in test [9]; 13% in [10]; 18% in [11]; 43% in [12]. Also, the inhibition in [13] amounted to 8%; in [14], 8%; in [15] it was 26%; in test [16], 10%.
